Measurements published in ChEMBL document CHEMBL2380256, “Discovery of novel Jak2-Stat pathway inhibitors with extended residence time on target” (Bioorg Med Chem Lett, 2013).
Blank lines part the entries; values can stand above or below the molecule they belong to. Calls of active or inactive are those of the source. The calls are words filed in the database; no cut-off is given here.

What was measured:
[1] = target: T1, Tyrosine-protein kinase JAK3 (Homo sapiens, UniProt P52333); assay: Inhibition of JAK3 (unknown origin) using biotinylated poly-EY peptide as substrate after 60 mins by HTRF assay
T1 sequence (P52333 whole entry): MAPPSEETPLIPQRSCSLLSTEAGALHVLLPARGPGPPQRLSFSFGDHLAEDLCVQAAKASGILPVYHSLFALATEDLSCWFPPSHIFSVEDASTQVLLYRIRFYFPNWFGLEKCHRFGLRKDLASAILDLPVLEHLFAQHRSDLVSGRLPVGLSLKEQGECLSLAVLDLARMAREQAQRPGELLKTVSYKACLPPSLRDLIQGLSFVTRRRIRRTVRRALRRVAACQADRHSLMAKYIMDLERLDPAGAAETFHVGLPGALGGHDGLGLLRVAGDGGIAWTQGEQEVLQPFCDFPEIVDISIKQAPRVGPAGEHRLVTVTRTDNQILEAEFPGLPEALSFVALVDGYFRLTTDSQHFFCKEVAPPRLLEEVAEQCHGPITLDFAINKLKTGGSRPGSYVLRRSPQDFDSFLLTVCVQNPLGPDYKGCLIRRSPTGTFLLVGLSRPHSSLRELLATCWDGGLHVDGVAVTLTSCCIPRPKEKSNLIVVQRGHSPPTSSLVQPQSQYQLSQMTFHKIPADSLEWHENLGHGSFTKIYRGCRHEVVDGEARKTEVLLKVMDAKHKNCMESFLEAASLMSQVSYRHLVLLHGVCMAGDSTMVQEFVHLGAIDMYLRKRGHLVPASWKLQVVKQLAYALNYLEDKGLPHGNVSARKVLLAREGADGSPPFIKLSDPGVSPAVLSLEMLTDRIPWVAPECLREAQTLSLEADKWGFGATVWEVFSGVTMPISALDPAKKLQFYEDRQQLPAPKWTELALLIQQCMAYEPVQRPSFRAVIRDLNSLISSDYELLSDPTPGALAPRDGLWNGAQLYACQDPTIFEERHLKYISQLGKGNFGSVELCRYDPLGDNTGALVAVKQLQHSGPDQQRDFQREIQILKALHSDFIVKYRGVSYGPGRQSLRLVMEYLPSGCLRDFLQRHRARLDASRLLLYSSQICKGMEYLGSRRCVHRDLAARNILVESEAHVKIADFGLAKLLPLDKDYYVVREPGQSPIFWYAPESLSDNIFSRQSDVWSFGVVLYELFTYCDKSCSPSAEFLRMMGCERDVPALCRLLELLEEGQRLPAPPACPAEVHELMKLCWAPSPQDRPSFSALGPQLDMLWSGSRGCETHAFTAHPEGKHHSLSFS

[2] = Growth inhibition of mouse BA/F3 cells transfected with JAK2 TEL domain after 24 hrs by Alamar Blue assay; type: functional; details: BaF3, 24 h
[3] = Growth inhibition of mouse BA/F3 cells transfected with JAK3 TEL domain after 24 hrs by Alamar Blue assay; type: functional, cell-based; details: BaF3, 24 h
[4] = target: T2, Tyrosine-protein kinase JAK2 (Homo sapiens, UniProt O60674); assay: Inhibition of JAK2 (unknown origin) using biotinylated TYK2 peptide as substrate after 60 mins
Target sequence in this assay (O60674 whole entry, the tested form may be a part): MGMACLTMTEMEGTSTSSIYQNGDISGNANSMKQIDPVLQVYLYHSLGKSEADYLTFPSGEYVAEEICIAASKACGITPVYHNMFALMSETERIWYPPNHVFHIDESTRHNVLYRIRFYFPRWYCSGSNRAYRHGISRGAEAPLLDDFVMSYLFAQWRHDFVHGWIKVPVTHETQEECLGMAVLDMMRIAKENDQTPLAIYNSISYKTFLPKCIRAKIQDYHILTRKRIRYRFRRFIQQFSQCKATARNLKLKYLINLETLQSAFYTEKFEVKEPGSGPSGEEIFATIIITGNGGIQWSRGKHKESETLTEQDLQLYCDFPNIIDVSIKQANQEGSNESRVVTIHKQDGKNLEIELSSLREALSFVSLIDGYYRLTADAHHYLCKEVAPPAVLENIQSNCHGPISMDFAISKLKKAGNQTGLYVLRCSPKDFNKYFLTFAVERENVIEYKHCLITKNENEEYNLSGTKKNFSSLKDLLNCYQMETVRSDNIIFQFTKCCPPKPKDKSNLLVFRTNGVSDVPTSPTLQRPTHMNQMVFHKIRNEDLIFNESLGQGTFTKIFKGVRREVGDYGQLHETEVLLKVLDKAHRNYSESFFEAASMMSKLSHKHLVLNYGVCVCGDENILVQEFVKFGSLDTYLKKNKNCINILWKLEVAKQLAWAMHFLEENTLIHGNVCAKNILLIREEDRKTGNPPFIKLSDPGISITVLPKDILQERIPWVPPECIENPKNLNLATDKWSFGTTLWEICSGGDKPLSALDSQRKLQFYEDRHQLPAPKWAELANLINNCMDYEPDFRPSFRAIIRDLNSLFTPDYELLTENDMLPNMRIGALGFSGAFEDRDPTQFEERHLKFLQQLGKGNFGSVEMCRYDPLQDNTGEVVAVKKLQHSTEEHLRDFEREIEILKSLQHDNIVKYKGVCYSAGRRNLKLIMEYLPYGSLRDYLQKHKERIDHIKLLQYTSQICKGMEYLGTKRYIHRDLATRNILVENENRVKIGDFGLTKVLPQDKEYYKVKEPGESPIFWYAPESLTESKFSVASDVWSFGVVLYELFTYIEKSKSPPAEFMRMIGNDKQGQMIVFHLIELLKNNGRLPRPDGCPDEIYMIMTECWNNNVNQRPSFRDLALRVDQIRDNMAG

Mus musculus [5] = assay: In vivo inhibition of JAK2 TEL domain (unknown origin) transfected in mouse Ba/F3 cells allografted in nude mouse assessed as inhibition of STAT5 phosphorylation at 5 mg/kg, po qd after 6 hrs; type: functional, organism-based; design: dose 5 mg/kg; details: BaF3
Outline: (§1)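 Female nude mice implanted intravenously with Ba/F3 TEL-JAK2 cells on day 0 and given a single oral dose on day 10. pStat5 was measured at the stated times post-dose. % inhibition was scaled between vehicle and a control inhibitor as maximum and minimum, with n = 3 per dose and time point, reported as mean ±SD.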

[6] = Total plasma concentration in nude mouse allografted with mouse Ba/F3 cells expressing JAK2 TEL domain at 5 mg/kg, po qd measured at 6 hrs; type: ADME, organism-based, BaF3; design: dose 5 mg/kg, route oral
Outline: (§2)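 Female nude mice implanted intravenously with Ba/F3 TEL-JAK2 cells on day 0 and dosed orally on day 10. Total plasma drug concentration was measured at the stated times post-dose, averaged over n = 3 per dose and time point.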

[7] = Volume of distribution at steady state in Han Wistar rat at 10 mg/kg, po and 3 mg/kg, iv; type: ADME, organism-based; details: in vivo, read-out: Vdss
[8] = AUC in CD1 mouse at 10 mg/kg, po and 3 mg/kg, iv; type: ADME, organism-based; details: plasma
Outline: (§3)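 Single-dose PK: female CD-1 mice and male Han Wistar rats, 10 mg/kg po in 0.1% HPMC and 3 mg/kg iv in DMA/PEG/saline 40/40/20.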

Mus musculus [9] = assay: In vivo inhibition of JAK2 TEL domain (unknown origin) transfected in mouse Ba/F3 cells allografted in nude mouse assessed as inhibition of STAT5 phosphorylation at 10 mg/kg, po qd measured at 8 hrs relative to vehicle-treated control; type: functional; details: BaF3, 8 h; outline: as §1
[10] = Oral bioavailability in Han Wistar rat at 10 mg/kg; type: ADME, organism-based; details: in vivo
Outline: (§4)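 Oral bioavailability in female CD-1 mice and male Han Wistar rats: 10 mg/kg po (0.1% HPMC) versus 3 mg/kg iv (DMA/PEG/saline 40/40/20). %F = (AUCpo × DoseIV)/(AUCIV × Dosepo) × 100.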

[11] = target: T1, Tyrosine-protein kinase JAK3; assay: Inhibition of JAK3 TEL domain (unknown origin) transfected in mouse Ba/F3 cells; type: cell-based, BaF3
[12] = Total plasma concentration in nude mouse allografted with mouse Ba/F3 cells expressing JAK2 TEL domain at 10 mg/kg, po qd measured at 6 hrs; type: ADME, organism-based, BaF3; design: dose 10 mg/kg, route oral; outline: as §2
Mus musculus [13] = assay: In vivo inhibition of JAK2 TEL domain (unknown origin) transfected in mouse Ba/F3 cells allografted in nude mouse assessed as inhibition of STAT5 phosphorylation at 10 mg/kg, po qd after 6 hrs relative to vehicle-treated control; type: functional; details: BaF3, 6 h; outline: as §1
[14] = Volume of distribution at steady state in CD1 mouse at 10 mg/kg, po and 3 mg/kg, iv; type: ADME, organism-based; details: in vivo, read-out: Vdss; outline: as §3
[15] = Total plasma concentration in nude mouse allografted with mouse Ba/F3 cells expressing JAK2 TEL domain at 10 mg/kg, po qd measured at 2 hrs; type: ADME, organism-based, BaF3; design: dose 10 mg/kg, route oral; outline: as §2
[16] = Fraction unbound in nude mouse plasma allografted with mouse Ba/F3 cells expressing JAK2 TEL domain at 5 to 10 mg/kg, po qd after 6 hrs; type: ADME, organism-based, BaF3; design: dose 5-10 mg/kg, route oral
[17] = target: T2, Tyrosine-protein kinase JAK2; assay: Inhibition of JAK2 TEL domain (unknown origin) transfected in mouse Ba/F3 cells; type: cell-based; details: baf3
Target sequence in this assay (O60674 whole entry, looked up, the tested form may be a part): as the sequence (O60674 whole entry, the tested form may be a part) above

[18] = Clearance in beagle dog at 5 mg/kg, po and […] mg/kg, iv; type: ADME, organism-based, Canis lupus familiaris; details: in vivo, 2.5 mg/kg
[19] = Growth inhibition of human UKE1 cells harboring JAK2 V617F mutant after 2 days by [3H]-thymidine incorporation assay; type: functional
[20] = Total plasma concentration in nude mouse allografted with mouse Ba/F3 cells expressing JAK2 TEL domain at 5 mg/kg, po qd measured at 2 hrs; type: ADME, organism-based, BaF3; design: dose 5 mg/kg, route oral; outline: as §2
[21] = Oral bioavailability in CD1 mouse at 10 mg/kg; type: ADME, organism-based; details: in vivo; outline: as §4
[22] = target: T2, Tyrosine-protein kinase JAK2; assay: Competitive inhibition of JAK2 (unknown origin)
Target sequence in this assay (O60674 whole entry, the tested form may be a part): as above

[23] = Total plasma concentration in nude mouse allografted with mouse Ba/F3 cells expressing JAK2 TEL domain at 5 mg/kg, po qd measured at 8 hrs; type: ADME, organism-based, BaF3; design: dose 5 mg/kg, route oral; outline: as §2
[24] = Clearance in CD1 mouse at 10 mg/kg, po and 3 mg/kg, iv; type: ADME, organism-based; details: in vivo; outline: as §3
[25] = AUC in Han Wistar rat at 10 mg/kg, po and 3 mg/kg, iv; type: ADME, organism-based; details: plasma; outline: as §3
[26] = Total plasma concentration in nude mouse allografted with mouse Ba/F3 cells expressing JAK2 TEL domain at 10 mg/kg, po qd measured at 8 hrs; type: ADME, organism-based, BaF3; design: dose 10 mg/kg, route oral; outline: as §2
SET-2 = assay: Growth inhibition of human SET2 harboring JAK2 V617F mutant after 24 hrs by Alamar Blue assay; type: functional; details: SET-2, 24 h
Mus musculus [27] = assay: In vivo inhibition of JAK2 TEL domain (unknown origin) transfected in mouse Ba/F3 cells allografted in nude mouse assessed as inhibition of STAT5 phosphorylation at 5 mg/kg, po qd measured at 8 hrs relative to vehicle-treated control; type: functional; details: BaF3, 8 h; outline: as §1
[28] = Volume of distribution at steady state in beagle dog at 5 mg/kg, po and 2.5 mg/kg, iv; type: ADME, organism-based, Canis lupus familiaris; details: in vivo, read-out: Vdss
Outline: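 Male Beagle dogs. Oral 5 mg/kg in 0.1% HPMC; intravenous 2.5 mg/kg in HP-β-CD.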

[29] = Clearance in Han Wistar rat at 10 mg/kg, po and 3 mg/kg, iv; type: ADME, organism-based; details: in vivo; outline: as §3
Hepatocyte = assay: Metabolic stability in human hepatocytes measured per 10^6 cells; type: ADME, cell-based
Homo sapiens = organism: Homo sapiens; assay: Selectivity ratio of IC50 for JAK3 (unknown origin) to IC50 for JAK2 (unknown origin)
Outline: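 Jak2 and Jak3 enzyme IC50s determined at 5 mM ATP; the ratio is the Jak3 IC50 divided by the Jak2 IC50.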

SMILES: Cc1cc(Nc2nc(N[C@@H](C)c3ccc(F)cn3)c(F)c(N3CCNCC3)n2)n[nH]1
IC50 [1]: 30 nM | GI50 [3]: 480 nM | IC50 [4]: 4 nM

SMILES: Cc1cc(Nc2nc(N[C@@H](C)c3ccc(F)cn3)c(F)c(N3CCS(=O)(=O)CC3)n2)n[nH]1
IC50 [1]: 4 nM | GI50 ([3]; read-out: GI50): 270 nM | IC50 [4]: 3 nM

SMILES: Cc1cc(Nc2nc(N[C@@H](C)c3ncc(F)cc3F)c(F)c(N3CCOCC3)n2)n[nH]1
inhibition (Mus musculus [5]): Active | concentration at 6 h [6]: 98 ng/mL | Vd [7]: 3.1 L/kg | AUC [8]: 13.3 µM·h | inhibition in vivo at 10 mg/kg (Mus musculus [9]): 70% | bioavailability [10]: 51% | IC50 [11]: 370 nM | IC50 [1]: 8 nM | concentration at 6 h [12]: 248 ng/mL | inhibition in vivo at 10 mg/kg (Mus musculus [13]): > 80% | Vd [14]: 2.9 L/kg | GI50 [2]: 8 nM | concentration at 2 h [15]: 376 ng/mL | fraction unbound at 6 h [16]: 0.06 | IC50 [17]: 7 nM | GI50 ([3]; read-out: GI50): 300 nM | clearance [18]: 14 mL/min/kg | GI50 [19]: 22 nM | concentration at 2 h [20]: 228 ng/mL | bioavailability [21]: 64% | Ki [22]: 1.41 nM | concentration at 8 h [23]: 55 ng/mL | clearance [24]: 18 mL/min/kg | AUC [25]: 17.7 µM·h | concentration at 8 h [26]: 123 ng/mL | GI50 (SET-2): 14 nM | inhibition in vivo at 5 mg/kg (Mus musculus [27]): 50% | Vd [28]: 2.5 L/kg | IC50 [4]: 3 nM | clearance [29]: 12 mL/min/kg | Stability (Hepatocyte): 5.2 µL/min/1e6 cells

SMILES: Cc1cc(Nc2nc(N[C@@H](C)c3ccc(F)cn3)c(F)c(N3CCN(S(C)(=O)=O)CC3)n2)n[nH]1
IC50 [1]: 20 nM | GI50 [3]: 50 nM | IC50 [4]: 3 nM

The next lines start with results.

IC50 [1]: 11200 nM | IC50 [4]: 37 nM
SMILES: COc1cc(Nc2nc(N[C@@H](C)c3ncc(F)cn3)c(F)c(N3CCOCC3)n2)n[nH]1
GI50 [2]: 160 nM | GI50 ([3]; read-out: GI50): 9400 nM

IC50 [1]: > 30000 nM | IC50 [4]: 25 nM
SMILES: Cc1cnc(Nc2nc(N[C@@H](C)c3ncc(F)cn3)nc(N3CCOCC3)c2F)s1
GI50 [2]: 30 nM | GI50 ([3]; read-out: GI50): 4900 nM

IC50 [1]: 229 nM | IC50 [4]: 3 nM
SMILES: Cc1cc(Nc2nc(N[C@@H](C)c3ncc(F)cn3)c(F)c(N3CCOCC3)n2)[nH]n1

IC50 [1]: 262 nM | IC50 [4]: 6 nM
SMILES: Cc1cc(Nc2nc(N[C@@H](C)c3ccc(F)cn3)c(Cl)c(N3CCOCC3)n2)[nH]n1

Ratio IC50 (Homo sapiens): 76
SMILES: Cc1cc(Nc2nc(N[C@@H](C)c3ncc(F)cn3)c(F)c(N3CCOCC3)n2)n[nH]1
GI50 [2]: 15 nM | GI50 ([3]; read-out: GI50): 390 nM
